Data taken from ChEMBL document CHEMBL4033786, “Discovery of Novel 1-Cyclopentenyl-3-phenylureas as Selective, Brain Penetrant, and Orally Bioavailable CXCR2 Antagonists” (J Med Chem, 2018).
pIC50: −log10 of the molar value. Values after ≈ are worked out from the molar mass of the structure shown. Active and inactive are the calls of the source. The calls are words filed in the database; no cut-off is given here.

Legend:
[1] = Fraction unbound in Han-Wistar SOA rat model brain at 2 mg/kg administered via oral gavage by UPLC/MS/MS analysis; type: ADME, organism-based
[2] = Fraction unbound in Han-Wistar SOA rat model blood at 2 mg/kg administered via oral gavage by UPLC/MS/MS analysis; type: ADME, organism-based
[3] = system: Blood; test: Dose normalized AUC (0 to 7 hrs) in Han-Wistar SOA rat model blood at 2 mg/kg administered via oral gavage by UPLC/MS/MS analysis; type: ADME, organism-based; conditions: in vivo
Procedure, shortened: (§1)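 Male Han-Wistar rats were given 2 mg/kg by oral gavage as a suspension in DMSO:1% methylcellulose (1:99). Blood (cardiac puncture, EDTA-K2, under isoflurane) and brains were collected at 0.25–7 h. Brain was homogenised in 3-fold PBS, samples were protein-precipitated and quantified by UPLC/MS/MS.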

[4] = Solubility of compound in fasted state simulated intestinal fluid measured after 4 hrs; type: physicochemical
Procedure, shortened: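 Solubility in FaSSIF, read after 4 h incubation.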

[5] = molecular target: T1, C-X-C chemokine receptor type 2 (Homo sapiens, UniProt P25025); test: Antagonist activity at CXCR2 in human whole blood assessed as inhibition of GROalpha-stimulated CD11b upregulation preincubated for 15 mins followed by GROalpha stimulation measured after 15 mins by FITC-staining based FACS analysis
T1 sequence (P25025 whole entry): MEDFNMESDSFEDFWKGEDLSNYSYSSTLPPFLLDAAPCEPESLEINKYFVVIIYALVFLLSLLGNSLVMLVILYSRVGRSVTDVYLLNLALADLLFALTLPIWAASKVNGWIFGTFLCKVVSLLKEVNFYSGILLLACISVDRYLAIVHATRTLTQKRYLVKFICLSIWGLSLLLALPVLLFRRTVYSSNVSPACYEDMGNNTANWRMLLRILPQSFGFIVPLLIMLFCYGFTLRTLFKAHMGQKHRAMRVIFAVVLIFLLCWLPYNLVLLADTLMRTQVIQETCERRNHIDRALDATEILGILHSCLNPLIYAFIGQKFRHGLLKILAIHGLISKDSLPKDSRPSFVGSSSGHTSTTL

[6] = Passive permeability in MDCK2-MDR1 cells transduced with BacMam2-BCRP at 3 uM after 90 mins by Transwell assay; type: ADME, cell-based, Canis lupus familiaris, MDCK-MDR1; conditions: dog; read-out: permeability
Procedure, shortened: (§2)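 MDCKII-MDR1 cells transduced with BacMam2-BCRP and grown in Transwells. Compound at 3 μM, in duplicate, was incubated 90 min A→B (and B→A) with and without GF120918 (5 μM, dual P-gp/BCRP inhibitor). Passive permeability (Pexact, nm/s) was calculated by an equation from earlier work. The permeability ratio is A→B permeability with GF120918 over A→B permeability without it.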

[7] = Ratio of brain dose normalized AUC (0 to 7 hrs) to […] dose normalized AUC (0 to 7 hrs), Kp of the compound in Han-Wistar SOA rat model at 2 mg/kg administered via oral gavage by UPLC/MS/MS analysis; type: ADME, organism-based
Procedure, shortened: (§3)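 Male Han-Wistar rats given a single 2 mg/kg oral gavage as a suspension in DMSO:1% methylcellulose (1:99). Blood was taken by cardiac puncture under isoflurane at 0.25–7 h, diluted 1:3 with water, and brains were homogenized in 3-fold PBS. Samples were extracted by acetonitrile protein precipitation and quantified by UPLC/MS/MS. Kp = brain DNAUC0-7h/blood DNAUC0-7h; Kp,uu = Kp×Fu,br/Fu,bl.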

[8] = Ratio of passive permeability in presence of dual P-gp/BCRP inhibitor GF120918 to absence of GF120918 in MDCK2-MDR1 cells transduced with BacMam2-BCRP at 3 uM after 90 mins by Transwell assay; type: ADME, cell-based, Canis lupus familiaris; conditions: dog, mdck2-mdr1, 1.5 h; procedure, shortened: as §2
[9] = system: Brain; test: Dose normalized AUC (0 to 7 hrs) in Han-Wistar SOA rat model brain at 2 mg/kg administered via oral gavage by UPLC/MS/MS analysis; type: ADME, organism-based; conditions: in vivo; procedure, shortened: as §1
[10] = molecular target: C-X-C chemokine receptor type 2 (Mus musculus) (UniProt P35343); test: Antagonist activity at CXCR2 in C57 mouse whole blood assessed as inhibition of GROalpha-stimulated CD11b upregulation at 10 uM preincubated for 2 hr followed by GROalpha stimulation measured after 10 mins by FITC-staining based FACS analysis
[11] = molecular target: C-X-C chemokine receptor type 2 (Mus musculus, UniProt P35343); test: Antagonist activity at CXCR2 in C57 mouse whole blood assessed as inhibition of GROalpha-stimulated CD11b upregulation preincubated for 2 hr followed by GROalpha stimulation measured after 10 mins by FITC-staining based FACS analysis
[12] = molecular target: T1, C-X-C chemokine receptor type 2; test: Antagonist activity at TEV protease cleavage site linked GAL4-VP16-fused recombinant human CXCR2 expressed in cells assessed as inhibition of […] human CXCL1-stimulated beta-arrestin recruitment by CCF4-AM-fluorescence based FRET assay; type: cell-based; conditions: read-out: pIC50 (converted)
Procedure, shortened: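 Stable cell line expressing recombinant human CXCR2 linked to a TEV site and Gal4-VP16. Cells were starved 24 h at 37 °C, 5% CO2, then resuspended at ~200,000 cells/mL. They were given compound in DMSO (concentration-response), stimulated with 80 nM hCXCL1 and incubated overnight at 37 °C. CCF4-AM substrate was then added for 2 h at RT in the dark.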

[13] = Unbound brain-to-blood concentration ratio in Han-Wistar SOA rat model at 2 mg/kg administered via oral gavage by UPLC/MS/MS analysis; type: ADME, organism-based; conditions: read-out: K(p,uu,brain); procedure, shortened: as §3
[14] = Cmax in Wistar rat at 2.38 mg/kg, po measured up to 4 hrs post dose; type: ADME, organism-based; design: dose 2.38 mg/kg, route oral; conditions: in vivo
[15] = Efflux ratio of passive permeability in MDCK2-MDR1 cells transduced with BacMam2-BCRP at 3 uM after 90 mins by Transwell assay; type: ADME, cell-based, Canis lupus familiaris, MDCK-MDR1; conditions: dog
Procedure, shortened: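 MDCKII-MDR1 cells transduced with BacMam2-BCRP in Transwells. Compound at 3 μM was measured in duplicate, A→B and B→A, after 90 min, with and without 5 μM GF120918. ER = B→A/A→B permeability without inhibitor. System qualified with amprenavir and dantrolene ERs.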

[16] = system: Rattus norvegicus; test: Dose normalized AUC (0 to infinity) in Wistar rat at 1.01 mg/kg, iv measured up to 4 hrs post dose; type: ADME, organism-based; conditions: in vivo
[17] = Oral bioavailability in Wistar rat at 2.38 mg/kg measured up to 4 hrs after dose; type: ADME, organism-based; conditions: in vivo
[18] = Tmax in Wistar rat at 2.38 mg/kg, po measured up to 4 hrs post dose; type: ADME, organism-based; conditions: in vivo
[19] = Volume of distribution at steady state in Wistar rat at 1.01 mg/kg, iv measured up to 4 hrs post dose; type: ADME, organism-based; conditions: in vivo, read-out: Vdss
[20] = Elimination half life in Wistar rat at 1.01 mg/kg, iv measured up to 4 hrs post dose; type: ADME, organism-based; conditions: in vivo, read-out: beta t1/2 (converted)
[21] = system: Rattus norvegicus; test: Dose normalized AUC (0 to infinity) in Wistar rat at 2.38 mg/kg, po measured up to 4 hrs post dose; type: ADME, organism-based; conditions: in vivo
[22] = Clearance in Wistar rat blood at 1.01 mg/kg, iv measured up to 4 hrs post dose; type: ADME, organism-based

Chain of C-X-C chemokine receptor type 2 (Mus musculus) (P35343 whole entry): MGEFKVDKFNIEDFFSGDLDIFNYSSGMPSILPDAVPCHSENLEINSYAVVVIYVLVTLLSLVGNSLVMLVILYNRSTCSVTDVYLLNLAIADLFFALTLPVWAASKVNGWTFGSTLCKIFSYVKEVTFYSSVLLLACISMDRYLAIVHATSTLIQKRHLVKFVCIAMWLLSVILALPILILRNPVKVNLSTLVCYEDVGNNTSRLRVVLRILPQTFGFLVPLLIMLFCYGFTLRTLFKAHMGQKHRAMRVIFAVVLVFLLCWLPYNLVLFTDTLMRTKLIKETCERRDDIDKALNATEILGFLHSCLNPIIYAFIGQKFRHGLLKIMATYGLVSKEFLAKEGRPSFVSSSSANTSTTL
Chain of C-X-C chemokine receptor type 2 (Mus musculus, UniProt P35343) (P35343 whole entry, the tested form may be a part): as the sequence (P35343 whole entry) above

| Compound | fraction unbound [1] | fraction unbound [2] | AUC/dose [3] [ng·h/mL/mg/kg] | solubility at 4 h [4] [µg/mL] | pIC50 [5] | Papp at 1.5 h, 3 µM [6] [×10⁻⁶ cm/s] | Kp [7] | Ratio [8] | AUC/dose [9] [ng·h/g/mg/kg] | IC50 [12] [nM] | Kp uu [13] | other results |
| --- | --- | --- | --- | --- | --- | --- | --- | --- | --- | --- | --- | --- |
| CC[C@@H](Nc1c(Nc2cccc(C(=O)N(C)C)c2O)c(=O)c1=O)c1ccc(C)o1 [NAVARIXIN ANHYDROUS] |  |  |  |  |  |  |  |  |  |  |  | inhibition [10]: Active; pIC50 [11]: 8.09 |
| CC1=CCC[C@H]1NC(=O)Nc1ccc(Cl)c(S(=O)(=O)C(C)(F)F)c1O | 0.051 | 0.0065 | 4331 | 50.8 (≈ 129 µM) | 6.20 | 34.8 | 0.06 | 2.4 | 243 |  |  |  |
| CC1=CCC[C@H]1NC(=O)Nc1ccc(C#N)c(S(=O)(=O)C(C)(C)CC(F)(F)F)c1O |  |  |  | 408 (≈ 916 µM) | 6.00 | 3 |  | 4.3 |  | 0.158 |  |  |
| CC1=CCC[C@H]1NC(=O)Nc1ccc(Cl)c(S(=O)(=O)C(C)(C)C(F)(F)F)c1O | 0.021 | 0.007 | 535 | 3.4 (≈ 7.71 µM) |  | 33.9 | 0.2 | 1.6 | 107 | 0.501 | 0.59 |  |
| CC1=CCC[C@H]1NC(=O)Nc1ccc(Cl)c(S(=O)(=O)C(C)(C)[C@H]2CCOC2)c1O | 0.033 | 0.016 | 63.8 | 25.2 (≈ 56.9 µM) | 6.50 | 33.1 | 0.21 |  | 13.4 | 1.58 | 0.42 | efflux ratio at 1.5 h, 3 µM [15]: 2.2 |
| CC1=CCC[C@H]1NC(=O)Nc1ccc(Cl)c(S(=O)(=O)C(C)(C)[C@@H]2CCOC2)c1O |  |  |  | 24.6 (≈ 55.5 µM) |  | 12.7 |  | 4.5 |  | 1.26 |  |  |

More lines, in order of rising pIC50 [5], values ahead:

| fraction unbound [1] | fraction unbound [2] | AUC/dose [3] [ng·h/mL/mg/kg] | solubility at 4 h [4] [µg/mL] | pIC50 [5] | Papp at 1.5 h, 3 µM [6] [×10⁻⁶ cm/s] | Kp [7] | Ratio [8] | AUC/dose [9] [ng·h/g/mg/kg] | IC50 [12] [nM] | Kp uu [13] | Compound | other results |
| --- | --- | --- | --- | --- | --- | --- | --- | --- | --- | --- | --- | --- |
|  |  |  | 1.2 (≈ 3.1 µM) | 6.50 | 36.4 |  | 1.5 |  | 1 |  | CC1=CCC[C@H]1NC(=O)Nc1ccc(Cl)c(S(=O)(=O)C(C)(C)C)c1O |  |
| 0.116 | 0.034 | 2575 | 686 (≈ 1820 µM) | 6.80 | 9 | 0.03 | 4 | 73 |  |  | CC1=CCC[C@H]1NC(=O)Nc1ccc(C#N)c(S(=O)(=O)C(C)(C)C)c1O |  |
| 0.106 | 0.036 | 788 | 20.5 (≈ 49.4 µM) | 6.80 | 25.2 | 0.08 | 2.4 | 60.5 |  | 0.23 | CC1=CCC[C@H]1NC(=O)Nc1ccc(Cl)c(S(=O)(=O)[C@]2(C)CCOC2)c1O |  |
| 0.137 | 0.05 | 2580 | 387 (≈ 905 µM) | 6.90 | 20.3 | 0.06 | 3.4 | 161 |  |  | CC1=CCC[C@H]1NC(=O)Nc1ccc(Cl)c(S(=O)(=O)[C@H]2C[C@H](N(C)C)C2)c1O |  |
| 0.114 | 0.0065 | 11721 | 758 (≈ 1670 µM) | 7.00 | 20.5 | 0.03 | 2.8 | 296 |  |  | CC1=CCC[C@H]1NC(=O)Nc1ccc(Cl)c(S(=O)(=O)[C@H]2C[C@H](N3CCCC3)C2)c1O |  |
| 0.034 | 0.011 | 614 | 3 (≈ 7.41 µM) | 7.00 | 65.4 | 0.16 |  | 97 | 0.631 | 0.48 | CC1=CCC[C@H]1NC(=O)Nc1ccc(Cl)c(S(=O)(=O)C(C)(C)CF)c1O | Cmax [14]: 292 ng/mL; efflux ratio at 1.5 h, 3 µM [15]: 0.87; AUC/dose [16]: 1071 ng·h/mL/mg/kg; bioavailability [17]: 88%; Tmax [18]: 2.5 h; Vd [19]: 2.2 L/kg; half-life [20]: 2.5 h; AUC/dose [21]: 961 ng·h/mL/mg/kg; clearance [22]: 15.7 mL/min/kg |
